The source made the active and inactive calls.
What was measured:
[1] = target: Norepinephrine transporter (Rattus norvegicus, UniProt Q9WTR4); assay: Inhibition of uptake of tritiated norepinephrine (NE) in rat synaptosomes; type: subcellular, Brain
[2] = target: Muscarinic acetylcholine receptor (Rattus norvegicus) (UniProt P08482+P08483+P08485+P08911+P10980); assay: Binding affinity towards Muscarinic acetylcholine receptor at 1.0 uM concentration; type: protein assay
[3] = target: T1, Adrenergic receptor alpha-2 (Rattus norvegicus, UniProt P22086+P19328+P22909); assay: Binding affinity towards alpha-2 adrenergic receptor; type: protein assay
T1 sequence (P22086 whole entry): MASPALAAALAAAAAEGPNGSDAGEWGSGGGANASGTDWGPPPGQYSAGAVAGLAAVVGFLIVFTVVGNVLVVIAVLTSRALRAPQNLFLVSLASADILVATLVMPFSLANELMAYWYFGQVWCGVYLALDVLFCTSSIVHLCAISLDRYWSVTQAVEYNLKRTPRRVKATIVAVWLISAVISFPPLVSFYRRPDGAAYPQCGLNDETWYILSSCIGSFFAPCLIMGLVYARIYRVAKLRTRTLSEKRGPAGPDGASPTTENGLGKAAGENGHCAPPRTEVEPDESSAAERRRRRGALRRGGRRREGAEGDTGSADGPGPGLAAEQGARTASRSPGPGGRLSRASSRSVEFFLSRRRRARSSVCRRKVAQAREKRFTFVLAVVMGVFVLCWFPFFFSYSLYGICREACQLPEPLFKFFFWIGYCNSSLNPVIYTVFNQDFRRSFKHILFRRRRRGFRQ
T1 sequence (P19328 whole entry): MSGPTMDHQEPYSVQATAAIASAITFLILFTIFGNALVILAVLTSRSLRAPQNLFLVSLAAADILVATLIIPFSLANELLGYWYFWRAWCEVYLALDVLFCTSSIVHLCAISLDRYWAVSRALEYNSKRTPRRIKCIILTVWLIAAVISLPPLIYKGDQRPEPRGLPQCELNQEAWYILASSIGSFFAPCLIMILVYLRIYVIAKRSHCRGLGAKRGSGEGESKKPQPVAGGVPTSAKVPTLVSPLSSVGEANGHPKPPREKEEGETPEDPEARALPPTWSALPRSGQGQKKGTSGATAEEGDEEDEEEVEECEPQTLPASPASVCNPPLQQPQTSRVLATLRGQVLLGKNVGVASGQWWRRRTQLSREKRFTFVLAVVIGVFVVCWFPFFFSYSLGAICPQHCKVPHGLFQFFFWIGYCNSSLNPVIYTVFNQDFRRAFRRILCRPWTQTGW
T1 sequence (P22909 whole entry): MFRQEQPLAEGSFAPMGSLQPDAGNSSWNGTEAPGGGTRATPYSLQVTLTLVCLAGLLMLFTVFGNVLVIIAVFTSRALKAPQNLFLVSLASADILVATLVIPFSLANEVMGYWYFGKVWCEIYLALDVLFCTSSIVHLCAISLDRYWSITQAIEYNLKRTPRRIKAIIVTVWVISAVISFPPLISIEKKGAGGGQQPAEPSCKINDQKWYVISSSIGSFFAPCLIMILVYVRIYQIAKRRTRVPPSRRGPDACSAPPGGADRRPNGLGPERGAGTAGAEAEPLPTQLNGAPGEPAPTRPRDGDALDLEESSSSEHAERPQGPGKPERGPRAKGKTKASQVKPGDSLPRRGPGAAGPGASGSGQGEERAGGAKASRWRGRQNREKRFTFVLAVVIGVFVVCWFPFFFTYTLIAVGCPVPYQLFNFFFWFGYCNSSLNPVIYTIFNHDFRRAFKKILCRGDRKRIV

Mus musculus [4] = organism: Mus musculus; assay: Antagonism of tetrabenazine (TBZ)-induced depression measured in mice by motor activity; type: functional; settings: Mus musculus; read-out: ED50
Procedure, shortened: (§1)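 Nonfasted male Swiss Webster mice, 18–24 g, ten per dose level and in saline controls. Test compound given ip 30 min before tetrabenazine 32 mg/kg ip; dose expressed as free base. Motor activity and ptosis scored. Control response ≤90% corrected by Abbott's formula.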

[5] = target: Serotonin 1 (5-HT1) receptor (Rattus norvegicus, UniProt P28564+P30940+P19327+P28565); assay: Binding affinity towards serotonin S1 receptor; type: protein assay
Procedure, shortened: (§2)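 Rat brain crude synaptic membranes in 20 mM NaHEPES pH 7.5. Ligands: α1 cortex […] 0.4 nM, nonspecific with (-)-NE 100 μM, 30 min at 25 °C. […] D2 striatum [3H]spiperone 0.05 nM with (+)-butaclamol 1 μM, 45 min at 37 °C. S1 cortex [3H]5-HT 1 nM plus glutathione and MgCl2, with 5-HT 10 μM, 20 min at 37 °C. […] Samples filtered on GF/B and counted.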

[6] = target: Adrenergic receptor alpha-1 (Rattus norvegicus) (UniProt P15823+P23944+P43140); assay: Binding affinity towards alpha-1 adrenergic receptor at 1.0 uM concentration; type: protein assay; procedure, shortened: as §2
Mus musculus [7] = organism: Mus musculus; assay: Antagonism of tetrabenazine (TBZ)-induced depression in mice measured for ptosis; type: functional; settings: Mus musculus; read-out: ED50; procedure, shortened: as §1
[8] = target: D(2) dopamine receptor (Rattus norvegicus) (UniProt P61169); assay: Binding affinity towards dopamine receptor D2 at 1.0 uM concentration; procedure, shortened: as §2
Chain of D(2) dopamine receptor (Rattus norvegicus) (P61169 whole entry): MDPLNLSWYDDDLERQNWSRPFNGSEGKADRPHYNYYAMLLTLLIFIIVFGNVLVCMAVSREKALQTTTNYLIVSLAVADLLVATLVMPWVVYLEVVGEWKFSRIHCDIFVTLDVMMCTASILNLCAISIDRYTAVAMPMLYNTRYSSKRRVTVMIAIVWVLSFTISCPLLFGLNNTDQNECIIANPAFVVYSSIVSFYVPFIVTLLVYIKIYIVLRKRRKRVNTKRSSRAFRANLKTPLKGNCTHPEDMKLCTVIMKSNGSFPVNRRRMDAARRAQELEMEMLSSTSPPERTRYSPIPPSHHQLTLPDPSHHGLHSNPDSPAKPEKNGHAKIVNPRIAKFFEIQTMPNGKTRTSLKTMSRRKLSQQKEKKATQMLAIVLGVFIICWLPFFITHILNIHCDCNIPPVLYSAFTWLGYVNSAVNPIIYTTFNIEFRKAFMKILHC

[9] = target: Serotonin 2 (5-HT2) receptor (Rattus norvegicus) (UniProt P30994+P08909+P14842); assay: Binding affinity towards 5-hydroxytryptamine 2 receptor at 1.0 uM concentration; type: protein assay; procedure, shortened: as §2
Chain of Serotonin 2 (5-HT2) receptor (Rattus norvegicus) (P08909 whole entry, looked up): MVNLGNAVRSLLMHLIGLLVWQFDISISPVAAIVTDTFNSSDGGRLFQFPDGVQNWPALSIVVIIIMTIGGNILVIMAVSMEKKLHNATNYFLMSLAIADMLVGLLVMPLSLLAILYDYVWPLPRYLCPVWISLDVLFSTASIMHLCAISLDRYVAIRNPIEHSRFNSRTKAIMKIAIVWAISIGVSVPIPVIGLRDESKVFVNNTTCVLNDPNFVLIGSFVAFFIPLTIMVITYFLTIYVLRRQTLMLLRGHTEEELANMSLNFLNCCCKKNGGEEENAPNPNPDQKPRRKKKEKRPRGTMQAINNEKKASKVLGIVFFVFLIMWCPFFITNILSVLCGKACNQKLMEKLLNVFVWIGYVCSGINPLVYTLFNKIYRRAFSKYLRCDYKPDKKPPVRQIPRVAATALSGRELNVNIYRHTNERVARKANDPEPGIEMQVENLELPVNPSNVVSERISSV
Chain of Serotonin 2 (5-HT2) receptor (Rattus norvegicus) (P14842 whole entry, looked up): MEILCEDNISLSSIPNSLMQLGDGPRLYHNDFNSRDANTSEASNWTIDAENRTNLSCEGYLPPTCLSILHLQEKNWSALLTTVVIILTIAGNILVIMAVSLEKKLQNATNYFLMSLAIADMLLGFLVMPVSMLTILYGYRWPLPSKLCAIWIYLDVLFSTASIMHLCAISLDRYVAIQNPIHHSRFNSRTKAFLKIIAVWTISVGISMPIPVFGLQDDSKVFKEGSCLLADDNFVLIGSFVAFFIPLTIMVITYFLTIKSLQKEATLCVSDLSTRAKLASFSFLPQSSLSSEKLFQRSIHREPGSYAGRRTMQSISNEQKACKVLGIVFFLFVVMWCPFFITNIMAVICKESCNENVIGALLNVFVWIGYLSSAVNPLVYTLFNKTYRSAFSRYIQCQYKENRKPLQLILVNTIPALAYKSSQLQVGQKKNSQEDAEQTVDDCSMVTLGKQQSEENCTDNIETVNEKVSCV
Chain of Serotonin 2 (5-HT2) receptor (Rattus norvegicus) (P30994 whole entry, looked up): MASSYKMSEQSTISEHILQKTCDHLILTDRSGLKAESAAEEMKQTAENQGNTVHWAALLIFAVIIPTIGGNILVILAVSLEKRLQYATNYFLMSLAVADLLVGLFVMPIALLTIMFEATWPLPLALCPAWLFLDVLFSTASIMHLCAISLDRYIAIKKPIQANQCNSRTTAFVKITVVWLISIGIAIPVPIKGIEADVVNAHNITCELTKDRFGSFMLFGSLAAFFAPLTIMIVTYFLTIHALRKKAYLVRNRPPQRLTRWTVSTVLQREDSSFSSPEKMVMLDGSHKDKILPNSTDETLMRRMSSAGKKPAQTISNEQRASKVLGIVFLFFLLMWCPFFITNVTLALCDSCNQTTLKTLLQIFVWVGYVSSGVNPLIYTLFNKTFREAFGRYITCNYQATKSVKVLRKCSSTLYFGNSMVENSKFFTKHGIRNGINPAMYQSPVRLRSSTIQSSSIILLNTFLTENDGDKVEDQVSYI

[10] = target: Sodium-dependent dopamine transporter (Rattus norvegicus, UniProt P23977); assay: Inhibition of the uptake of tritiated dopamine (DA) in rat synaptosomes; type: subcellular, Brain
Chain of Sodium-dependent dopamine transporter (P23977 whole entry): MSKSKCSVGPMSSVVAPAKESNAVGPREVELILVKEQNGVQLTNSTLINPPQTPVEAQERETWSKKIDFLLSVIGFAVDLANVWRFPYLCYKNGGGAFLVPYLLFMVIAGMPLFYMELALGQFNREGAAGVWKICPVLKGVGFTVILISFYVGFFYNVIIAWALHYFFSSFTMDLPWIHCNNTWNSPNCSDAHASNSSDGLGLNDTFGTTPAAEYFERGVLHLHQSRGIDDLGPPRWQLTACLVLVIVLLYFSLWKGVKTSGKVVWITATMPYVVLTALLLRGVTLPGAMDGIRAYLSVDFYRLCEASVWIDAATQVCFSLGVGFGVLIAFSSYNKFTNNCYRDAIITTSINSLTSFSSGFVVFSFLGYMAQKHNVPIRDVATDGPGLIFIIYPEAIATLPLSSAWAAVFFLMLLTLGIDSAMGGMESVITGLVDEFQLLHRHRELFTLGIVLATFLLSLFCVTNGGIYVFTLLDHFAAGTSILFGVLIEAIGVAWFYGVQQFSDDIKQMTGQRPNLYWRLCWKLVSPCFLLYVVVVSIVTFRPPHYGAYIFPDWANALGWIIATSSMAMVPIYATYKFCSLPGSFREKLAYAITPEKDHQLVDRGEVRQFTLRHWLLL

Mus musculus [11] = organism: Mus musculus; assay: Gross behavioral effects ascertained in mice; S indicates significant stimulant properties.; type: functional, organism-based
Procedure, shortened: (§3)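 Male Swiss Webster mice, 18–24 g, three per dose, given ip doses of 1, 3, 10, 30, 100 and 300 mg/kg. Observed for gross behavior and held for 4 days. Scored as weak (W), stimulant (S), depressant (D) or convulsant (C).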

Mus musculus [12] = assay: (§4) Ability to antagonise intraperitoneal dose; inactive (<10% antagonism) at 30 mgjkg is represented as I-30.; type: functional, organism-based
Procedure, shortened: (§5)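 Swiss Webster male albino mice, nonfasted, 18–24 g, 10 per dose and in saline control. Compound given ip 30 min before TBZ 32 mg/kg ip. Motor activity and ptosis scored. Response corrected by Abbott's formula when control response was 90% or less. Doses expressed as free base.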

Rattus norvegicus [13] = organism: Rattus norvegicus; assay: Ability to inhibit the uptake of tritiated dopamine (DA) 1 uM concentration; type: functional
Procedure, shortened: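 Rat brain synaptosomal [3H]dopamine uptake: striatal P2 fraction, test compound at 1.00 μM. Preincubated at 37 °C, then 50–300 nM [3H]DA for 3 min. Blanks on ice. Filtration and scintillation counting; percent inhibition of control uptake.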

[14] = target: Sodium-dependent serotonin transporter (Rattus norvegicus) (UniProt P31652); assay: Ability to inhibit the uptake of [3H]- serotonin(5-HT) 0.1 uM concentration at rat brain synaptosomes; type: functional, subcellular
Chain of Sodium-dependent serotonin transporter (Rattus norvegicus) (P31652 whole entry): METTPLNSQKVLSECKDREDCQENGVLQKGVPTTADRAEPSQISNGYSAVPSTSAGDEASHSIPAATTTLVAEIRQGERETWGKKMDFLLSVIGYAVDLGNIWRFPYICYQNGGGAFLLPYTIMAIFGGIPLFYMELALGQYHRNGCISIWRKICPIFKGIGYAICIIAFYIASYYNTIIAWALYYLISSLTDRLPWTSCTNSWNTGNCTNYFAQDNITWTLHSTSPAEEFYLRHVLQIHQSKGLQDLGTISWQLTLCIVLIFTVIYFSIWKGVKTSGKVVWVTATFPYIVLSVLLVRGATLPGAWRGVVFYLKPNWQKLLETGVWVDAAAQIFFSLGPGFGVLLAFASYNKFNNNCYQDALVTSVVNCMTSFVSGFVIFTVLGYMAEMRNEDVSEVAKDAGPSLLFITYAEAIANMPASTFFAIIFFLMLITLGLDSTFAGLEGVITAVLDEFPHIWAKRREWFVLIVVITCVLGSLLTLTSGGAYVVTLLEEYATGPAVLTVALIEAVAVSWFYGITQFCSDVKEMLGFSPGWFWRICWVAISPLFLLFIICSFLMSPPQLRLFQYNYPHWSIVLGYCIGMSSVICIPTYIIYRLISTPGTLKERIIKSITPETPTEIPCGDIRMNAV
Procedure, shortened: (§6)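 Male Wistar rat brain synaptosomes (P2 fraction): hypothalamus for NE, striatum for DA, cerebral cortex for 5-HT. Buffer is Tris- or HEPES-buffered salt medium with glucose, ascorbate and nialamide, pH 7.4 at 37 °C. Preincubated 10 min at 37 °C with compound. Uptake started with [3H]NE 100–300 nM, [3H]DA 50–300 nM or [3H]5-HT 100–200 nM, incubated 3 min (DA) or 6–10 min (NE, 5-HT). Blanks held on ice. Filtered, counted by scintillation.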

Mus musculus [15] = assay: as §4; type: functional, organism-based; procedure, shortened: as §5; remark: listed apart in the source
Mus musculus [16] = organism: Mus musculus; assay: Gross behavioral effects ascertained in mice; W indicates weak stimulant or depressant activity of little significance.; type: functional, organism-based; procedure, shortened: as §3
[17] = target: Norepinephrine transporter (Rattus norvegicus) (UniProt Q9WTR4); assay: Ability to inhibit the uptake of [3H]norepinephrine (NE) 0.1 uM concentration at rat brain synaptosomes; type: functional, subcellular; procedure, shortened: as §6
Chain of Norepinephrine transporter (Rattus norvegicus) (Q9WTR4 as listed by the source): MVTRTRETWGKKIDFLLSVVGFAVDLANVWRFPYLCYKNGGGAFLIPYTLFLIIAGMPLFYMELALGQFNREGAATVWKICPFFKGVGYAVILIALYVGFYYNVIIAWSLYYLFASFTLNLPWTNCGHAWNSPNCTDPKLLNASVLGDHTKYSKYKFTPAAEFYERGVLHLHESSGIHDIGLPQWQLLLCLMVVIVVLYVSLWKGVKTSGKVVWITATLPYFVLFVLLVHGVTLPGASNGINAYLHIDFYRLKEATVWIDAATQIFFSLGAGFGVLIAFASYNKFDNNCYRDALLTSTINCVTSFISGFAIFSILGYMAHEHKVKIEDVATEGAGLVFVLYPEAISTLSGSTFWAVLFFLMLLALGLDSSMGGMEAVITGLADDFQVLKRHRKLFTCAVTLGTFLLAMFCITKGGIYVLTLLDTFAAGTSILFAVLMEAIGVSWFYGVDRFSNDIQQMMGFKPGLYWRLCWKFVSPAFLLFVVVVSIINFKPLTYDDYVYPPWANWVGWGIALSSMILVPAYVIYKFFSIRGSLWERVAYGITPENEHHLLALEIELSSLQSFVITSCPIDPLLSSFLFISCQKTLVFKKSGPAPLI

Rattus norvegicus [18] = assay: Ability to inhibit the uptake of tritiated serotonin(5-HT) 0.1 mg/kg concentration; type: functional
Rattus norvegicus [19] = assay: Ability to inhibit the uptake of tritiated norepinephrine (NE) 0.1 mg/kg concentration; type: functional
[20] = target: Serotonin 1 (5-HT1) receptor (Rattus norvegicus) (UniProt P28564+P30940+P19327+P28565); assay: Binding affinity towards serotonin S1 receptor at 1.0 uM; type: protein assay; procedure, shortened: as §2

Chain of Norepinephrine transporter (Q9WTR4 whole entry): as the sequence (Q9WTR4 as listed by the source) above

| Compound | Ki [1] | Ki [3] | ED50 (Mus musculus [4]) | ED50 (Mus musculus [7]) | inhibition [8] | Ki [10] | ED50 (Mus musculus [12]) | ED50 (Mus musculus [15]) | behavior (Mus musculus [16]) | inhibition in vivo at 0.1 mg/kg (Rattus norvegicus [18]) | inhibition in vivo at 0.1 mg/kg (Rattus norvegicus [19]) | further results |
| --- | --- | --- | --- | --- | --- | --- | --- | --- | --- | --- | --- | --- |
| Clc1ccc([C@@H]2CN3CCC[C@@H]3c3ccccc32)cc1Cl | 0.68 nM | 990 nM | 0.39 mg/kg | 0.14 mg/kg | 37% | 0.99 nM | – | – | – | – | – | inhibition [2]: 9%; Ki [5]: 465 nM; inhibition [6]: 33%; inhibition [9]: 24%; behavior (Mus musculus [11]): Stimulant |
| C[C@@]12CCCN1CCc1ccccc12 | – | – | – | – | – | – | inactive | inactive | Weak | – | – | Inhibition (Rattus norvegicus [13]): 15%; inhibition [14]: 2%; inhibition [17]: 6% |
| c1ccc([C@@H]2CN3CC[C@H]3c3ccccc32)cc1 | 866 nM | – | – | – | – | 1620 nM | inactive | inactive | – | – | – | – |
| c1ccc(CCN2CCCC2c2ccccc2)cc1 (stereo not given) | – | – | ~10 mg/kg | ~10 mg/kg | – | – | – | – | Weak | 4% | 38% | – |
| Br.Cn1ccc2c1[C@H](c1ccccc1)CN1CCC[C@@H]21 | – | – | > 30 mg/kg | > 30 mg/kg | – | – | – | – | Weak | 6% | 8% | – |
| CN(C)CCCN1c2ccccc2CCc2ccccc21 [IMIPRAMINE] | – | 4900 nM | – | 0.78 mg/kg | 63% | – | – | – | – | – | – | inhibition [20]: 15% |

Reference: ChEMBL document CHEMBL1123812, “Pyrroloisoquinoline antidepressants. 2. In-depth exploration of structure-activity relationships” (J Med Chem, 1987)
